pIC50: −log10 of the molar value. In brackets after ≈: the same amount, converted by molar mass.
Assays:
MCF7 = assay: Inhibition of breast carcinoma cell line (MCF-7) growth; type: functional, cell-based; details: Homo sapiens
In short: (§1)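 Monolayers in DMEM with 10% FBS, 2 mM L-glutamine, penicillin/streptomycin, 37 °C, 5% CO2. Cells seeded on day 0, then compounds added in 5- and 10-fold dilutions (10^-8–10^-4 M) for 72 h. MTT read-out at 570 nm. Percent growth calculated relative to time-zero and untreated OD. Quadruplicates in three experiments; IC50 by linear interpolation, highest concentration reported as ">" when not reached.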

WI-38 = assay: Inhibition of normal human fibroblast cell line (WI 38) growth; type: functional, cell-based; in short: as §1
MOLT-4 = assay: Inhibition of human T-lymphocyte cell line (Molt4/C8) growth; type: functional, cell-based
L1210 = assay: Inhibition of murine leukemia cells (L1210) growth; type: functional, cell-based; details: Mus musculus
[1] = Effective concentration required to reduce plaque formation by AD-169 strain of CMV virus in Human embryonic lung cells; type: functional, cell-based
In short: (§2)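 Plaque reduction assay in human embryonic lung (HEL) cell cultures, virus input 100 plaque forming units. Viruses: CMV strains AD-169 and Davis, VZV TK+ strain OKA and TK− strain 07/1. EC50 is the concentration that reduces virus plaque formation by 50%.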

SW-620 = assay: Inhibition of colon carcinoma cell line (SW 620) growth; type: functional, cell-based; details: Homo sapiens; in short: as §1
HEp-2 = assay: Inhibition of laryngeal carcinoma cell line (Hep-2) growth; type: functional, cell-based; details: Homo sapiens; in short: as §1
[2] = Effective concentration required to reduce plaque formation by Davis strain of CMV virus in Human embryonic lung cells; type: functional, cell-based; in short: as §2
Human alphaherpesvirus 3 [3] = assay: Effective concentration of compound required to reduce plaque formation by OKA strain of thymidine kinase positive VZ virus TK+ in human embryonic lung cells; type: functional, organism-based; details: Human alphaherpesvirus 3, lung
HEL [4] = assay: Minimum cytotoxic concentration of compound that causes alteration of cell morphology in human embryonic lung cells; type: functional
In short: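 Human embryonic lung (HEL) cells were examined microscopically. MCC is the minimum concentration that causes a detectable alteration of cell morphology.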

MIA PaCa-2 = assay: Inhibition of pancreatic carcinoma cell line (MiaPaCa-2) growth; type: functional, cell-based; details: Homo sapiens; in short: as §1
Human alphaherpesvirus 3 [5] = assay: Reduction of plaque formation by VZV07/1 strain of thymidine kinase(TK-) deficient VZ virus in human embryonic lung cells; type: functional, organism-based; details: Human alphaherpesvirus 3, lung
HeLa = assay: Inhibition of cervical carcinoma cell line (HeLa) growth; type: functional, cell-based; details: Homo sapiens; in short: as §1
HEL [6] = assay: Cytotoxic concentration to reduce the 50% cell growth of human embryonic lung cells; type: functional
[7] = Homo sapiens, HEL, read-out: CC50

Compound	pIC50 (MCF7)	pIC50 (WI-38)	pIC50 (MOLT-4)	pIC50 (L1210)	EC50 [1]	pIC50 (SW-620)	pIC50 (HEp-2)	EC50 [2]	EC50 (Human alphaherpesvirus 3 [3])	MCC (HEL [4])	pIC50 (MIA PaCa-2)	EC50 (Human alphaherpesvirus 3 [5])	pIC50 (HeLa)	CC50 (HEL [6]; [7])	CC50 (HEL [6])
CC(C)C(NC(=O)n1nnc2ccccc21)C(=O)NC1CCCC1 (configuration not stated)	4.10	≤ 4.00	< 3.70	< 3.70	> 200 µg/mL	< 3.70	4.22	> 200 µg/mL	> 80 µg/mL	> 200 µg/mL	< 4.00	> 200 µg/mL	4.02		
O=C(NO)NC(Cc1ccccc1)C(=O)NCc1ccccc1 (configuration not stated)		< 4.00	4.92	4.77		< 4.00	< 4.00				< 4.00		< 4.00		
O=C(NC1CCCCC1)C(NC(=O)n1nnc2ccccc21)c1ccccc1 (configuration not stated)	4.24	< 4.00	4.04	4.02	> 3.2 µg/mL	< 4.00	4.16	> 16 µg/mL	> 0.64 µg/mL	≥ 16 µg/mL	≤ 4.00	> 3.2 µg/mL	4.17	15 µg/mL (≈ 39.7 µM)	
Nc1nc2c(ncn2COCCO)c(=O)[nH]1 [ACYCLOVIR]										> 400 µg/mL				200 µg/mL (≈ 888 µM)	200 µg/mL (≈ 888 µM)
CCC(C)C(NC(=O)NO)C(=O)NC1CCCCC1 (configuration not stated)	< 4.00	< 4.00	3.82	4.05		< 4.00	< 4.00				< 4.00		< 4.00		
O=C(NC(c1ccccc1)c1ccccc1)C(NC(=O)n1nnc2ccccc21)c1ccccc1 (configuration not stated)	4.47	4.00	4.05	3.94	> 16 µg/mL	4.29	4.23	> 16 µg/mL	> 3.2 µg/mL	80 µg/mL	4.37	> 3.2 µg/mL	4.48	38.3 µg/mL (≈ 83 µM)	
O=C1NC(c2ccccc2)C(=O)N1C1CCCC1 (configuration not stated)	4.66	< 4.00	< 3.70	< 3.70	> 20 µg/mL	< 4.00	< 4.00	> 4 µg/mL	> 4 µg/mL	≥ 20 µg/mL	< 4.00	9 µg/mL (≈ 36.8 µM)	< 4.00	27.4 µg/mL (≈ 112 µM)	
O=C(NO)NC(C(=O)Nc1ccccc1)c1ccccc1 (configuration not stated)			< 3.70												
O=C(NO)NC(C(=O)NCc1ccccc1)c1ccccc1 (configuration not stated)			4.77												
CCC(C)C(NC(=O)n1nnc2ccccc21)C(=O)NCc1ccccc1 (configuration not stated)			4.02												
O=C(NO)NC(C(=O)N1CCCCC1)c1ccccc1 (configuration not stated)	< 4.00	5.17	3.90	4.10		< 4.00	< 4.00				< 4.00		< 4.00		
CCC(C)C(NC(=O)n1nnc2ccccc21)C(=O)NC1CCCCC1 (configuration not stated)			4.01												
O=C(NCC1CCCCC1)C(NC(=O)n1nnc2ccccc21)c1ccccc1 (configuration not stated)	4.45	< 4.00	4.14	4.01	> 16 µg/mL	< 4.00	4.16		> 3.2 µg/mL	≥ 16 µg/mL	4.14	> 3.2 µg/mL	4.10	43.4 µg/mL (≈ 111 µM)	
O=C(NO)NC(Cc1ccccc1)C(=O)N1CCCC1 (configuration not stated)	< 4.00	≤ 4.00	3.72	< 3.70		< 4.00	≤ 4.00				< 4.00		< 4.00		
CC(C)C(NC(=O)NO)C(=O)NC1CCCC1 (configuration not stated)	< 4.00	< 4.00	< 3.70	< 3.70		< 4.00	4.48				< 4.00		< 4.00		
CC(C)C1NC(=O)N(C2CCCCC2)C1=O (configuration not stated)	< 4.00	< 4.00	< 3.70	< 3.70	45 µg/mL (≈ 201 µM)	< 4.00	4.00	41 µg/mL (≈ 183 µM)	45 µg/mL (≈ 201 µM)	≥ 100 µg/mL	< 4.00	29 µg/mL (≈ 129 µM)	< 4.00	> 50 µg/mL	
O=C(NO)NC(C(=O)NC(c1ccccc1)c1ccccc1)c1ccccc1 (configuration not stated)	4.08	< 4.00	4.41	4.74		4.20	4.08				4.50		4.38		
CCC(C)C1NC(=O)N(C2CCCC2)C1=O (configuration not stated)			< 3.70												
CCC(C)C(NC(=O)NO)C(=O)NCc1ccccc1 (configuration not stated)			3.90												

Compound	pIC50 (MCF7)	pIC50 (WI-38)	pIC50 (MOLT-4)	pIC50 (L1210)	EC50 [1]	pIC50 (SW-620)	pIC50 (HEp-2)	EC50 [2]	EC50 (Human alphaherpesvirus 3 [3])	MCC (HEL [4])	pIC50 (MIA PaCa-2)	EC50 (Human alphaherpesvirus 3 [5])	pIC50 (HeLa)	CC50 (HEL [6]; [7])	CC50 (HEL [6])
CC(C)C(NC(=O)NO)C(=O)NC1CCCCC1 (configuration not stated)	< 4.00	4.23	< 4.00	< 4.00		< 4.00	< 4.00				< 4.00		< 4.00		
CCC(C)C(NC(=O)NO)C(=O)NC(c1ccccc1)c1ccccc1 (configuration not stated)			4.25												
O=C(NC1CCCCC1)C(Cc1ccccc1)NC(=O)n1nnc2ccccc21 (configuration not stated)	4.68	4.20	3.94	3.90	> 16 µg/mL	3.96	4.19	> 16 µg/mL		80 µg/mL	≤ 4.00		4.46	33 µg/mL (≈ 84.3 µM)	
CC(C)C1NC(=O)N(C2CCCC2)C1=O (configuration not stated)	< 4.00	< 4.00	< 3.70	< 3.70	> 100 µg/mL	< 4.00	4.01	> 100 µg/mL	> 84 µg/mL	> 100 µg/mL	< 4.00	> 90 µg/mL	< 4.00	> 50 µg/mL	
O=C(C(NC(=O)n1nnc2ccccc21)c1ccccc1)N1CCCCC1 (configuration not stated)	4.17	≤ 4.00	4.09	4.09	> 80 µg/mL	< 4.00	< 4.00	> 80 µg/mL	> 80 µg/mL	200 µg/mL	≤ 4.00	> 80 µg/mL	< 4.00	188 µg/mL (≈ 517 µM)	
CCC(C)C(NC(=O)n1nnc2ccccc21)C(=O)NC1CCCC1 (configuration not stated)			4.03												
O=C(C(Cc1ccccc1)NC(=O)n1nnc2ccccc21)N1CCCC1 (configuration not stated)	≤ 4.00	< 4.00	3.91	3.88	> 200 µg/mL	< 4.00	≤ 4.00	> 200 µg/mL	117 µg/mL (≈ 322 µM)	> 200 µg/mL	< 4.00	106 µg/mL (≈ 292 µM)	< 4.00	148 µg/mL (≈ 406 µM)	
O=C(NC1CCCC1)C(Cc1ccccc1)NC(=O)n1nnc2ccccc21 (configuration not stated)	4.04	< 4.00	4.21	4.17	> 3.2 µg/mL	< 4.00	4.02	> 3.2 µg/mL	> 3.2 µg/mL	16 µg/mL	< 4.00	> 3.2 µg/mL	4.27	15.5 µg/mL (≈ 41.1 µM)	
CCC(C)C1NC(=O)N(C2CCCCC2)C1=O (configuration not stated)			< 3.70												
O=C(NO)NC(Cc1ccccc1)C(=O)NC1CCCCC1 (configuration not stated)	≤ 4.00	< 4.00	4.72	4.74		4.00	4.03				4.51		4.24		
CCC(C)C1NC(=O)N(Cc2ccccc2)C1=O (configuration not stated)			< 3.70												
CC(C)C(NC(=O)n1nnc2ccccc21)C(=O)NC1CCCCC1 (configuration not stated)	4.10	≤ 4.00	4.01	3.97	> 80 µg/mL	< 4.00	4.22	> 16 µg/mL	> 3.2 µg/mL	≥ 80 µg/mL	< 4.00	> 3.2 µg/mL	4.02	90 µg/mL (≈ 262 µM)	
O=C(NO)NC(Cc1ccccc1)C(=O)NC(c1ccccc1)c1ccccc1 (configuration not stated)	4.36	4.48	4.68	4.74		4.18	4.21				4.39		4.40		
CCC(C)C(NC(=O)n1nnc2ccccc21)C(=O)NC(c1ccccc1)c1ccccc1 (configuration not stated)			4.10												
O=C(NC(c1ccccc1)c1ccccc1)C(Cc1ccccc1)NC(=O)n1nnc2ccccc21 (configuration not stated)	4.79	4.84	4.82	4.77	> 16 µg/mL	4.42	4.39		> 0.13 µg/mL	80 µg/mL	4.62	> 0.13 µg/mL	4.52	17.3 µg/mL (≈ 36.4 µM)	
O=C(NCc1ccccc1)C(Cc1ccccc1)NC(=O)n1nnc2ccccc21 (configuration not stated)			3.84												
O=C(NO)NC(Cc1ccccc1)C(=O)NC1CCCC1 (configuration not stated)	< 4.00	< 4.00	< 3.70	3.84		< 4.00	< 4.00				< 4.00		< 4.00		
CCC(C)C(NC(=O)NO)C(=O)NC1CCCC1 (configuration not stated)			< 4.00												

Reference: ChEMBL document CHEMBL1141177, “The novel L- and D-amino acid derivatives of hydroxyurea and hydantoins: synthesis, X-ray crystal structure study, and cytostatic and antiviral activity evaluations” (J Med Chem, 2005)
